T cruzi growth-1: T. cruzi intracellular proliferation inhibitors, primary screen, cell-based, beta-gal Tulahuen parasites, NIH3T3 host, luminescence; T. cruzi beta-gal in NIH3T3, GalScreen luminescence, 90 h; inhibition, % at 8.34 µM; 77,000 tested, 5.9% active;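 active = mean inhibition above about 93%, with at least 55% of replicates each passing it, limit read from the data, passing the limit was not always enough; inconclusive = only one of those two conditions holds; inactive = neither condition holds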
GASC1 inh: inhibitors of GASC-1 (KDM4C) histone demethylase, primary screen, biochemical, single concentration HTS; Lysine-specific demethylase 4C (Homo sapiens), Q9H3R0; GST-KDM4C 2-372, H3K9me3 peptide, LANCE TR-FRET; inhibition, % at 12.5 µM; 96,000 tested, 0.15% active; AID 720574, 2013;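 active = mean replicate inhibition above about 25%, with at least 55% of replicates also reaching it, limit read from the data, passing the limit was not always enough; inconclusive = only one of those two conditions met; inactive = neither condition met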
Target sequence (Q9H3R0 2-372 limits assumed): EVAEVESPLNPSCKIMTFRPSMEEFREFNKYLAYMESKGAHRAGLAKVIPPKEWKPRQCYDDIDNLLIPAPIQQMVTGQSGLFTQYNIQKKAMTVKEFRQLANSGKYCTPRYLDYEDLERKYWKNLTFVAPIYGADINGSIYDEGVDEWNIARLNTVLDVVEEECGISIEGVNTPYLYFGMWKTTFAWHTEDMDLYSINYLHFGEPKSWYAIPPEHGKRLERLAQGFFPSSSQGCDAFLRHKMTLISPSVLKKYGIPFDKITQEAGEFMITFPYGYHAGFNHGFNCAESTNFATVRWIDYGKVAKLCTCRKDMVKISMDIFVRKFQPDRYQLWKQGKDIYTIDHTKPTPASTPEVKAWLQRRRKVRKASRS
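Material: GST-tagged GASC-1 (JMJD2C) catalytic fragment, aa 2-372 / Quantity: enzyme final amount 10 nM / Medium: HEPES buffer, pH 7.5, plus ascorbate / Doses: one test concentration per compound / Incubation: 30 min reaction, 60 min detection, RT / Measured by: LANCE TR-FRET / Read-out: inhibition from TR-FRET ratio decrease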
IDH1 mut inh: inhibitors of IDH1 R132H reductase, primary screen, biochemical, plate reader, single point | Isocitrate dehydrogenase [NADP] cytoplasmic (Homo sapiens), O75874 | diaphorase/resazurin fluorescence, 60 min | inhibition, % at 10 µM | 70,000 tested, 0.18% active | AID 624101, 2012; in the data active = inhibition above about 34%; inconclusive = no clear call, values can overlap the other calls; inactive = below about 11%;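 also: 0% = DMSO and 100% = no enzyme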
Pf Dd2 inh: P. falciparum Dd2 growth inhibitors, primary screen, SYBR Green fluorescence, single dose replicates | 94,000 tested, 2.3% active | 72 h; active compounds read low | activity change, % at 10 µM; in the data active = activity change below about -80%; inconclusive = no clear call, values can overlap the other calls
T cruzi growth-2: T. cruzi intracellular proliferation inhibitors, confirmation, cell-based, NIH3T3 host, beta-gal parasite, luminescence, cherry-pick; shares compounds with T cruzi growth-1; T. cruzi beta-gal in NIH3T3, GalScreen luminescence, 90 h; inhibition, % at 8.35 µM; 5,600 tested, 72% active;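 active = mean replicate inhibition above about 95% and at least 55% of replicates individually reaching it, limit read from the data; inconclusive = only one of the two criteria is met; inactive = neither criterion is met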
T cruzi growth-3: inhibitors of intracellular T. cruzi replication, confirmation, NIH3T3 host cells, beta-gal parasites, cherry-pick, set 2; shares compounds with T cruzi growth-1; T. cruzi beta-gal in NIH3T3, GalScreen luminescence, 90 h; inhibition, % at 2.09 µM; 5,600 tested, 21% active;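 active = mean inhibition above about 95%, with at least 55% of replicates also reaching it, limit read from the data; inconclusive = meets just one of the two conditions; inactive = meets neither condition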;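 also: plate controls were neutral control median for no effect and positive control median for full effect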
NIH3T3 tox: cytotoxicity in mouse NIH/3T3 fibroblasts, confirmation, cytotoxicity control for T. cruzi proliferation inhibitor project, cell-based, cherry-pick, single point; cytotoxicity (signal decrease), % at 8.35 µM; AID 651742, 2012; shares compounds with T cruzi growth-1; 5,600 tested, 14% active; NIH/3T3 viability, CellTiter-Glo ATP luminescence, 90 h;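 active = mean signal decrease across replicates above about 35% based on untreated-well scatter, with enough replicates individually passing, limit read from the data; inconclusive = no rule stated though some were filed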;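 also: 0% = median of neutral control wells and 100% = median of positive control wells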
3T3 cytotox 2: NIH/3T3 fibroblast cytotoxicity, confirmation, cytotoxicity control, cell-based, cherry-pick, single point, set 2; shares compounds with T cruzi growth-1; NIH/3T3 viability, CellTiter-Glo ATP luminescence, 90 h; inhibition, % at 24.9 µM; 5,600 tested, 56% active; AID 651744, 2012;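 active = mean loss of cell viability signal at or above a set limit, and enough replicates individually reaching it; inconclusive = meets only the mean limit or only the replicate share; inactive = meets neither condition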;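 also: 0% = median of neutral control wells and 100% = median of positive control wells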
Starred values were filed as active, the others as inactive; u = inconclusive; x = no result shown. Only some compounds are listed: those with a hit (about 5.9% of all), similar ones and a draw of the others.

SMILES	T cruzi growth-1	GASC1 inh	IDH1 mut inh	Pf Dd2 inh	T cruzi growth-2	T cruzi growth-3	NIH3T3 tox	3T3 cytotox 2
CCS(=O)(=O)N1CCCCN2[C@@H](CO)[C@@H](c3ccc(-c4ccc(C#N)cc4)cc3)[C@@H]2C1	99*	-2	x	-51	65	24	17	39*
C[C@@H]1CN([C@@H](C)CO)C(=O)Cc2cc(NS(=O)(=O)c3ccc(F)cc3)ccc2O[C@H]1CN(C)Cc1ccc(C(F)(F)F)cc1	76	1	0	-22	x	x	x	x
C[C@@H]1CN([C@@H](C)CO)C(=O)c2cc(NC(=O)Nc3cccc4ccccc34)ccc2O[C@@H](C)CCCCO[C@@H]1CN(C)Cc1ccncc1	8	-1	x	-46	x	x	x	x
N#C[C@@H]1[C@H](c2ccc(C#Cc3ccc(F)cc3)cc2)[C@@H](CO)N1C(=O)Nc1ccc(F)cc1	90	-2	x	-47	x	x	x	x
COc1ccc(CN(C)C[C@@H]2Oc3ccc(NC(=O)Cc4cn(C)c5ccccc45)cc3C(=O)N([C@H](C)CO)C[C@@H]2C)cc1	39	0	-23	-32	x	x	x	x
